From PubChem BioAssay
UCH37 inh: inhibitors of human UCH37 deubiquitinase, primary screen, biochemical, Ub-AMC cleavage, fluorescence; inhibition, % (test concentration not listed); purified proteasome/UCH37; actives 0.33% (n = 330,000);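 active = mean inhibition over replicate wells above about 20%, limit read from the data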
Target sequence (Q9Y5K5 whole entry, looked up): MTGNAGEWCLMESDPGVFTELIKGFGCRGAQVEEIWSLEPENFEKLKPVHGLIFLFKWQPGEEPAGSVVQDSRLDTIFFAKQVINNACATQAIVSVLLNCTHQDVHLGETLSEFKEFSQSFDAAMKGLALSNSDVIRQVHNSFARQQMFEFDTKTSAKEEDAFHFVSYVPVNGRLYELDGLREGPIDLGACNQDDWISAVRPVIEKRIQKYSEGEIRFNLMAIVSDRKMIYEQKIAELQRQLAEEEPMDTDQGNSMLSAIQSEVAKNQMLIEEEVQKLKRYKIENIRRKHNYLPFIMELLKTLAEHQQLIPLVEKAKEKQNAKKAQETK
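Material: human UCH37 enzyme supplied as purified proteasome complex / Amount: 0.15 nM proteasome as dispensed / Buffer or medium: pH 7.4 Tris-HCl (50 mM) with ovalbumin, ATP-MgCl2, DTT / Times: preincubation 30 min, reaction 25 min, room temperature / Technique: AMC fluorescence from Ub-AMC cleavage, excitation 355 nm, emission 460 nm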
Cardio protect: cardioprotection against H2O2-induced cell death, primary screen, uHTS, H9c2 cells, ATPLite luminescence; actives 0.63% (n = 360,000); H9c2 cardiomyocytes, H2O2 injury protection, 2 h; protection from H2O2 cell death, % at 20 µM;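 active = compounds giving at least 50% protection of heart cells from peroxide-induced death in the single-dose screen, raw or plate-pattern-corrected value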
CRFR2-BP ag: agonists of CRF-BP/CRF-R2 complex, primary screen, cell-based, HEK293, calcium dye fluorescence, uHTS; CRF-binding protein / CRF receptor 2 complex (human); calcium dye fluorescence (FLIPR); percent of saturating CRF peptide response; activation, % at 13.2 µM; actives 0.46% (n = 350,000);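 active = activation of at least 50%, plus an integration ratio under a set limit after plate pattern correction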
MIN6 prolif-1: inducers of MIN6 beta-cell proliferation, primary screen, ATP luminescence, uHTS; MIN6 cells proliferation, ATPlite luminescence, 48 h; cells starved in 0.2% serum; 100% = growth in 10% serum; actives 0.29% (n = 330,000); proliferation, % at 10 µM; AID 2380, 2010;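 active = compounds whose signal lies at least 3.5 SD above the mean of all wells on their plate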
CRFR2-BP antag: antagonists of CRF-BP/CRF-R2 complex, primary screen, cell-based, HEK293, calcium dye fluorescence, uHTS; inhibition, % at 11.8 µM; CRF-induced calcium fluorescence; actives 0.59% (n = 350,000); AID 588475, 2011;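 active = inhibition of the ligand-induced calcium signal above about 50% at the single tested concentration, limit read from the data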
iPSC survival up: enhancers of single-cell hiPSC survival, primary screen, ATPlite luminescence; 100% = ROCK inhibitor wells, 0% = DMSO; survival enhancement, % at 20 µM; actives 0.044% (n = 360,000); in the data active = survival enhancement above about 18%;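 also: cells exposed to compounds for 16 hours before the ATP read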
MIN6 prolif-2: inducers of beta-cell proliferation in MIN6, confirmation, MIN6 cells, mouse; ATPlite luminescence, 48 h; cells kept in 0.2% serum; scaled between 0.2% and 10% serum; proliferation increase, % at 50 µM; AID 463095, 2010; shares compounds with MIN6 prolif-1; 920 tested, under 10 active;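 active = proliferation increase above 40% at any of the four tested concentrations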
Numbers stand for hits; - = inactive; . = no result given. Sampled rows, rich in hits. Any-hit rate of the full collection: about 2.1%.

SMILES	UCH37 inh	Cardio protect	CRFR2-BP ag	MIN6 prolif-1	CRFR2-BP antag	iPSC survival up	MIN6 prolif-2
O=C1/C(=N\S(=O)(=O)c2cccs2)C([n+]2ccc(CCCc3ccccc3)cc2)=C([O-])c2ccccc21	-	-	-	-	-	-	.
COc1ccc(C(=O)COC(=O)c2cc(S(=O)(=O)N3CCCCC3)ccc2N2CCOCC2)c(OC)c1	.	-	-	11.1	-	-	-
CCOC(=O)C1CSc2[nH]c(=O)sc2C1c1ccccc1 (stereo not drawn)	-	-	-	12	-	-	-
O=C(NN=Cc1ccc(OC(F)F)cc1)c1ccc(Br)cc1	-	.	.	.	.	.	.
COc1cc(C(=O)OCC(=O)NCC2CCCCC2)ccc1OCC(C)C	-	-	-	-	-	-	.
CCCc1c2ccccc2nc2ccccc12	-	-	-	7.2	-	-	-
COc1ccccc1N(CC(O)CN1CCOCC1)S(=O)(=O)c1ccccc1 (stereo not drawn)	-	-	-	19.4	-	-	-
CC(C)CCNc1nc(N)c([N+](=O)[O-])c(NC2CCCCC2)n1	-	-	-	8.8	-	-	-
CN(Cc1ccccc1)C(=O)c1ccc(NC(=O)Cc2cccc(NC(=O)C3CCCN(C(=O)CCc4ccccc4)C3)c2)cc1 (stereo not drawn)	-	-	-	-	-	-	.
Cc1nnc2ccc(N3CCN(C(=O)c4ccccc4)CC3)nn12	-	-	-	-	-	-	.
Cc1onc(-c2ccccc2)c1C(O)c1ccc(F)cc1 (stereo not drawn)	-	-	-	10.3	-	-	-
c1ccc2c(c1)OCC(c1csc3ncnc(N4CCOCC4)c13)O2 (stereo not drawn)	-	-	-	5.3	-	-	-
N#CC(C#N)=C1NC2(CCCCC2)Cc2ccccc21	-	-	-	5.2	-	-	-
CN1C(=O)/C(=C/c2coc3ccc(O)cc3c2=O)SC1=S	-	-	-	-	-	-	.
CN(c1ccccc1)S(=O)(=O)c1ccc(C(=O)Nc2nnc(-c3ccc(F)cc3)o2)cc1	-	.	-	-	-	.	.
Cc1ccc(NC(=O)CCC(=O)N/N=C/c2coc3ccc(F)cc3c2=O)cc1	.	-	-	10.6	-	-	-
O=C1c2cccc3c([N+](=O)[O-])ccc(c23)C(=O)N1CCc1ccccn1	-	-	-	-	-	-	.
Cc1nn(Cc2ccccc2)c(Cl)c1C=NNC(=O)c1cccnc1	-	.	.	.	.	.	.
COc1cc(C=NNS(=O)(=O)c2ccccc2)ccc1OS(=O)(=O)c1ccc(C)cc1	-	.	.	.	.	.	.
COCc1cc(C)nc(OCC(=O)NN=Cc2ccc(O)cc2O)c1C#N	-	.	.	.	.	.	.
CCOC(=O)c1c(NC(=O)Cc2cccs2)sc(C(=O)N2CCCCC2)c1C	-	-	-	9.5	-	-	-
Cc1cc(O)c(C=NNc2ccccc2)c(=O)o1	-	.	.	.	.	.	.
CCc1ccc(S(=O)(=O)Nc2ccc(Cl)cn2)cc1	-	-	-	4.9	-	-	-
CC(C)Sc1nc2c(cnn2-c2ccccc2)c(=O)[nH]1	-	-	-	-	-	-	.
Cc1cc(C(=O)NN=Cc2ccc[nH]2)no1	-	.	.	.	.	.	.
SMILES	UCH37 inh	Cardio protect	CRFR2-BP ag	MIN6 prolif-1	CRFR2-BP antag	iPSC survival up	MIN6 prolif-2
CC(C)(C)N(NC(=O)OCc1ccccc1)C(=O)c1ccccc1Cl	-	-	-	0.0	-	-	-
Cn1c(=O)c2c(ncn2CC(=O)NC2CCCCC2)n(C)c1=O	-	-	-	11	-	-	-
COc1ccc(NC(=O)/C(C#N)=C/c2ccc(OCCN3CCOCC3)c(OC)c2)c(OC)c1	-	-	-	11.3	-	-	-
O=S(=O)(c1ccccc1)N1CCN(c2cccc(Cl)c2)CC1	-	-	-	7.2	-	-	-
CN(C)c1ccc(NS(=O)(=O)c2cc(Cl)ccc2Cl)cc1	-	-	-	-	-	-	.
COC(=O)c1ccc(SC)cn1	-	-	-	11	-	-	-
CC(=O)Nc1ccc(NC(=O)C(C)OC(=O)c2cccc(S(=O)(=O)N3CCCCCC3)c2)cc1 (stereo not drawn)	.	-	-	12.4	-	-	-
Cc1[nH]n(-c2ccccc2)c(=O)c1C(C[N+](=O)[O-])c1ccc(F)cc1 (stereo not drawn)	-	-	-	-	-	-	.
Cc1c(OCC(=O)NCCN2CCOCC2)ccc2c(-c3ccccc3)cc(=O)oc12	-	-	-	-	-	-	.
Cc1[nH]nc2ncc(C(=O)c3ccccc3O)cc12	-	-	-	11.9	-	-	-
CCNc1nc(N)c(C(=C(C#N)C#N)c2ccccc2)s1	-	-	-	7.3	-	-	-
NC(=NO)c1cn(Cc2ccccc2Cl)c2ccccc12	-	.	.	.	.	.	.
C1=C(c2ccccc2)Nc2ncnn2C1c1ccccc1 (stereo not drawn)	-	-	-	-	-	-	.
COc1ccc2[nH]c(=O)c(CN(C(=O)NC3CCCCC3)C3CCCCC3)cc2c1	-	-	-	-	-	-	.
CC1=NN(c2ccc(C)cc2)C(=O)/C1=C\C=C\c1ccccc1	-	-	-	-	-	-	.
COc1ccc(C=NNC(=O)c2cnccn2)c(OC)c1OC	-	.	.	.	.	.	.
CC(=NOC(=O)C1CC12CCC2)c1ccc(Br)cc1 (stereo not drawn)	-	.	.	.	.	.	.
CN(c1ncnc(N)c1[N+](=O)[O-])C1CCCCC1	-	-	-	24.8	-	-	-
COc1cc(CC(=O)NCCCc2ccccc2)cc(OC)c1OC	-	-	-	6.0	-	-	-
Cc1cc(S(=O)(=O)ON2C(=O)c3ccccc3C2=O)ccc1F	-	-	-	.	-	-	.
COc1ccc(-c2csc3ncnc(N4CCN(C(=O)c5ccco5)CC4)c23)cc1	.	-	-	11	-	-	-
COc1ccc(NC(=O)CCn2cccc2)c(OC)c1	-	-	-	-	-	-	.
COc1ccccc1N1CCN(N=C/C(Br)=C/c2ccccc2)CC1	-	.	.	.	.	.	.
